What all share (type): cell-based
Assay [1] deals with T1, Retinoic acid receptor RXR-beta (Homo sapiens) (UniProt P28702).
T1 sequence (whole entry): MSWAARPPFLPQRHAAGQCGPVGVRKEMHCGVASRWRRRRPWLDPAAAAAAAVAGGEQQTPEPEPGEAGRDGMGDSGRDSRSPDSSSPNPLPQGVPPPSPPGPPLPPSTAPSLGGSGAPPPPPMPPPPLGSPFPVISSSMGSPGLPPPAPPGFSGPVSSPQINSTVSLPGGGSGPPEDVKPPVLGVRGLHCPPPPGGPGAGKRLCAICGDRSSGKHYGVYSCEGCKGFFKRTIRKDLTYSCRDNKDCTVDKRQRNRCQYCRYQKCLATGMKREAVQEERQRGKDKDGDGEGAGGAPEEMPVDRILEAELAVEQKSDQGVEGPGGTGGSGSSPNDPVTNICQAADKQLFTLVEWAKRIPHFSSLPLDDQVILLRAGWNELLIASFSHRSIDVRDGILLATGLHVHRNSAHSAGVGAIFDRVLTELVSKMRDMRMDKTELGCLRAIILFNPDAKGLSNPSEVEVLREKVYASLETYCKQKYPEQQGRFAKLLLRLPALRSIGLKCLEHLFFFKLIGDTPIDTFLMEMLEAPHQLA
As to the kind of experiment: Agonist activity at yeast GAL4 fused human RXRbeta ligand binding domain expressed in HeLa cells assessed as receptor transactivation by luciferase reporter gene assay.

Assay [2] addresses T2, Retinoic acid receptor gamma (Mus musculus) (UniProt P18911).
T2 sequence (whole entry): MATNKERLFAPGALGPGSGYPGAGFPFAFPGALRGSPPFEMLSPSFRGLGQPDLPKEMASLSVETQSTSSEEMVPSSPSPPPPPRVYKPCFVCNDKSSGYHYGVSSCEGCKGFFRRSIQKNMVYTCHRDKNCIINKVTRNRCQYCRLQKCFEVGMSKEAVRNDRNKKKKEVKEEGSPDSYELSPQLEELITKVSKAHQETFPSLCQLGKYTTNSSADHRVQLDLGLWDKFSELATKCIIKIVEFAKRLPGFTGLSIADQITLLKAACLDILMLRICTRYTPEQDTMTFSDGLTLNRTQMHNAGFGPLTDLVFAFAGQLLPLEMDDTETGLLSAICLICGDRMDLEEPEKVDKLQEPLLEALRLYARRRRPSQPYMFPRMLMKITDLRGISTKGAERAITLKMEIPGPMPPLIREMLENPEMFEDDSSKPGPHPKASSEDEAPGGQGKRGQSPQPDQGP
Nature of the assay: Agonist activity at yeast GAL4 fused mouse RARgamma ligand binding domain expressed in HeLa cells assessed as receptor transactivation by luciferase reporter gene assay. The method, boiled down: (§1)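 Stably transfected HeLa lines carrying a (17m)5-βG-Luc-Neo reporter and the matching Gal4-mRAR fusion were seeded at 160,000 cells/well. After 12 h, cells were given ligand across a dose range in phenol-red-free DMEM with 5% charcoal-treated FCS and held 12 h at 37 °C, 5% CO2. Lysates were read for luciferase with luciferin, ATP and coenzyme A. Fold induction is compound RLU over vehicle-control RLU.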
Background: Reporter assays use an easily measured gene product as a stand-in for the process of interest.

Assay [3] deals with T1, Retinoic acid receptor RXR-beta (Homo sapiens). Nature of the assay: Antagonist activity at yeast GAL4 fused human RXRbeta ligand binding domain expressed in HeLa cells assessed as inhibition of receptor transactivation by luciferase reporter gene assay.
In assay [4] the target is T3, Retinoic acid receptor alpha (Mus musculus) (UniProt P11416).
T3 sequence (whole entry): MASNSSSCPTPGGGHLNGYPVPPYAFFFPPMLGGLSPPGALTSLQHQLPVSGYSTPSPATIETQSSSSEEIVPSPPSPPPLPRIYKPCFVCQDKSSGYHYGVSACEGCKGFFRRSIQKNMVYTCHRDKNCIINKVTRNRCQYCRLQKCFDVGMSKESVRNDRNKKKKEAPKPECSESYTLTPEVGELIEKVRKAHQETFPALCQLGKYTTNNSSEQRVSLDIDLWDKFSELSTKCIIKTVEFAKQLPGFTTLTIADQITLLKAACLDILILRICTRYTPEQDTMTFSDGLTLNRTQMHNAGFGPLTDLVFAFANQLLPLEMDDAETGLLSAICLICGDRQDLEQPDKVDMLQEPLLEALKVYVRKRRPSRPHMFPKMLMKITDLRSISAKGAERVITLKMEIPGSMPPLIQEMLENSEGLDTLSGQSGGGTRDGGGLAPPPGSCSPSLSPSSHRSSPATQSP
Nature of the assay: Agonist activity at yeast GAL4 fused mouse RARalpha ligand binding domain expressed in HeLa cells assessed as receptor transactivation by luciferase reporter gene assay. Put shortly:
as §1

In assay [5] the target is T4, Retinoic acid receptor beta (Mus musculus, UniProt P22605).
T4 sequence (P22605 whole entry): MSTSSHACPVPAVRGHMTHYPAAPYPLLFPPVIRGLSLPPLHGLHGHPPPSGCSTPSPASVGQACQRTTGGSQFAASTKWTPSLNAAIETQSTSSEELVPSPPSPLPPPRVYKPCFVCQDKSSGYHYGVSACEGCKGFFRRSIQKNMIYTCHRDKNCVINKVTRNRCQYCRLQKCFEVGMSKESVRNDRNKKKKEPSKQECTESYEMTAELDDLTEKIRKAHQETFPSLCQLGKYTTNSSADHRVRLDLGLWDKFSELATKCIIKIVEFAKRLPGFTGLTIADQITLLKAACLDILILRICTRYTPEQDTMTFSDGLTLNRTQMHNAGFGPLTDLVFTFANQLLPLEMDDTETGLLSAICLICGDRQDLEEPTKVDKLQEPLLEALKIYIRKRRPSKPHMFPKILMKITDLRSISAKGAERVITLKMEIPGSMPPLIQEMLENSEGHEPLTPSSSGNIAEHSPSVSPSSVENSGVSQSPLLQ
As to the kind of experiment: (§2) Antagonist activity at yeast GAL4 fused mouse RARbeta ligand binding domain expressed in HeLa cells assessed as inhibition of TTNPB-induced receptor transactivation by luciferase reporter gene assay. Put shortly:
(§3)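 The Gal4-mRAR fusion HeLa reporter lines [(17m)5-βG-Luc-Neo] were seeded at 160,000 cells/well. After 12 h, cells got 10 nM TTNPB plus rising test-compound concentrations in phenol-red-free DMEM with 5% charcoal-treated FCS for 12 h at 37 °C, 5% CO2. Luciferase in lysates was read luminometrically. Antagonism is the loss of activity relative to TTNPB alone.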

The target in assay [6] is T5, Retinoic acid receptor alpha (Mus musculus, UniProt P11416).
T5 sequence (P11416 whole entry): T3 sequence (whole entry)
As to the kind of experiment: (§4) Antagonist activity at yeast GAL4 fused mouse RARalpha ligand binding domain expressed in HeLa cells assessed as inhibition of TTNPB-induced receptor transactivation by luciferase reporter gene assay. The method, boiled down:
as §3

In assay [7] the target is T6, Retinoic acid receptor beta (Mus musculus) (UniProt P22605).
T6 sequence (whole entry): T4 sequence (P22605 whole entry)
The description is as §2. The method, boiled down: as §3

For assay [8], the target named is T3, Retinoic acid receptor alpha (Mus musculus). The assay is described as §4. The method, boiled down: as §3
Assay [9] has as its target T2, Retinoic acid receptor gamma (Mus musculus). Nature of the assay: (§5) Antagonist activity at yeast GAL4 fused mouse RARgamma ligand binding domain expressed in HeLa cells assessed as inhibition of TTNPB-induced receptor transactivation by luciferase reporter gene assay. The method, boiled down:
as §3

In assay [10] the target is T7, Retinoic acid receptor gamma (Mus musculus, UniProt P18911).
T7 sequence (P18911 whole entry): T2 sequence (whole entry)
The description is as §5. Put shortly:
as §3

The source made the active and inactive calls. The calls are words filed in the database; no cut-off is given here.

As for `CC1(C)CC=C(C#Cc2ccccc2)c2ccc(C(=O)/C=C/c3ccc(C(=O)O)cc3)cc21`, in assay [1], the result was inactive. In addition, the result in assay [2] and in assay [4] was Active. Moreover, the inhibition entry in [3] was “Active”.
The IC50 is the concentration needed to halve the response being measured. In the case of `Cc1ccc(C2=CCC(C)(C)c3cc(C(O)/C=C/c4ccc(C(=O)O)cc4)ccc32)cc1` (racemic), the values for the IC50 in assay [5] and in [6] were 2 µM and 0.4 µM, respectively. In assay [2], the outcome was inactive.
With `Cc1ccc(C2=CCC(C)(C)c3cc(C(O)C(=O)Nc4ccc(C(=O)O)cc4F)ccc32)cc1` (racemic), the outcome in assay [1], in assay [2] and in assay [4] was inactive. Moreover, the inhibition entry in [7], in [8] and in assay [9] was “inactive” each time.
On to `Cc1ccc(C2=CCC(C)(C)c3cc(C(=O)/C=C/c4ccc(C(=O)O)cc4)ccc32)cc1`, for which the values for the 50% inhibitory concentration (IC50) in assay [5] and in assay [6] were 0.4 µM and under 0.3 µM, respectively.
In the case of `CC1(C)CC=C(C#Cc2ccccc2)c2ccc(C(=O)C(=O)Nc3ccc(C(=O)O)cc3F)cc21`, the result in assay [1] was Active. Also, the inhibition entry in assay [7], in [8] and in [9] was “Active” each time.
Regarding `CC1(C)CC=C(c2ccccc2)c2ccc(C(O)C(=O)Nc3ccc(C(=O)O)cc3F)cc21` (racemic), the outcome in [1] was inactive. The inhibition entry in assay [7], in assay [8] and in [9] was “Active” each time. Besides, the result in assay [2] and in assay [4] was Active.
Consider `Cc1ccc(C2=CCC(C)(C)c3cc(C(=O)C(=O)Nc4ccc(C(=O)O)cc4F)ccc32)cc1`, for which, in assay [1], the outcome was Active. The inhibition entry in [7], in assay [8] and in [9] was “Active” in each case.
Turning to `CC1(C)CC=C(c2ccccc2)c2ccc(C(=O)C(=O)Nc3ccc(C(=O)O)cc3F)cc21`, the outcome in assay [1] was Active. Besides, the inhibition result in assay [7], in [8] and in assay [9] was “Active” each time.
`CC1(C)CC=C(c2ccccc2)c2ccc(C3=NOC(c4ccc(C(=O)O)cc4)C3)cc21` (racemic): the IC50 in assay [10] was over 10 µM.
The same measure, in the same setting: under `CC1(C)CC=C(C#Cc2ccccc2)c2ccc(C3=NOC(c4ccc(C(=O)O)cc4)C3)cc21` (racemic) stands 3 µM.
Consider `CC1(C)CC=C(c2ccccc2)c2ccc(C(=O)/C=C/c3ccc(C(=O)O)cc3)cc21`, for which the outcome in [2] and in [4] was Active. In addition, in assay [3], the inhibition entry was “Active”.
In the case of `CC1(C)CC=C(C#Cc2ccccc2)c2ccc(C(O)C(=O)Nc3ccc(C(=O)O)cc3F)cc21` (racemic), the result in [2] and in [4] was inactive.
As for `Cc1ccc(C2=CCC(C)(C)c3cc(C4=NOC(c5ccc(C(=O)O)cc5)C4)ccc32)cc1` (racemic), the inhibition result in [9] was “inactive”.

For the origin of these results see ChEMBL document CHEMBL1782047, “Retinoid receptor subtype-selective modulators through synthetic modifications of RARgamma agonists” (Bioorg Med Chem, 2009).
